Residue numbers refer to the chain shown, from its start. Where two headings read alike, the source gives them in different places.
Key:
[1] = biological target: T1, α-subunit of the bovine retinal rod CNG channel (RETα) (Bos taurus, UniProt Q00194); assay type: biochemical; details: for Ki: Ki (apparent affinity)
T1 sequence (Q00194 1-690): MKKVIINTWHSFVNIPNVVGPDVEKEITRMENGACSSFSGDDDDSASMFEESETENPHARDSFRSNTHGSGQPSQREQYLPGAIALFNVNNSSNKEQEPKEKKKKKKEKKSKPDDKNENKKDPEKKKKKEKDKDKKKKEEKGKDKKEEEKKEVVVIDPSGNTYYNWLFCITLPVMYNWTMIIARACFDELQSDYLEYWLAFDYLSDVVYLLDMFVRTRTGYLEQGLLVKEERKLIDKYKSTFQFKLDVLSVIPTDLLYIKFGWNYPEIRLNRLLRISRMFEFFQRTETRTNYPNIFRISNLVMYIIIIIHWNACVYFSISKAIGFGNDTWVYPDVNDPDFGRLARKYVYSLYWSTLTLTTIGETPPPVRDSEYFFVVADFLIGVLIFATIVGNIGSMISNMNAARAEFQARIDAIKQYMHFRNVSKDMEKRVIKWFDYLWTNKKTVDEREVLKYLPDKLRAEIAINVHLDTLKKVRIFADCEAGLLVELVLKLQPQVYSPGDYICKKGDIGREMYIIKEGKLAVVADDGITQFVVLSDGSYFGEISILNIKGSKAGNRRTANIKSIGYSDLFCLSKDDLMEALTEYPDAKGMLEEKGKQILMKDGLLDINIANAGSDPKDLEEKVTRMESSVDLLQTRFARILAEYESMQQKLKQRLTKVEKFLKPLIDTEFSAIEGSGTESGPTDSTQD
Method in brief: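 RETα was expressed in oocytes from 50 nl of 50 ng/μl RNA. Inside-out patches were held at −75 mV in symmetrical NaCl/EGTA/EDTA/HEPES, pH 7.5, with solution exchange within 50 ms. Current was normalized to Imax: residual current after 1 min preexposure then 2 mM cGMP, or steady-state current with compound added during 2 mM cGMP. Ki and Hill coefficient came from a modified Hill fit; τa from single-exponential fits; mean ± SEM.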

[2] = biological target: T1, α-subunit of the bovine retinal rod CNG channel (RETα); assay type: biochemical; details: for opening allosteric constant (L): L = Po/(1 − Po)
[3] = biological target: T2, CHM35 (RETα with Q417 substituted with a histidine) (Bos taurus, UniProt Q00194, Q417H); assay: Genistein inhibition of closed chimeric channel CHM35; assay type: biochemical, bovine/rat; details: closed channels
T2 sequence (Q00194 1-690 Q417H): T1 sequence (Q00194 1-690) with Q417H
Method in brief: (§1)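 Chimeric RETα/OLFα channels were expressed in Xenopus oocytes (50 nl of 50 ng/μl RNA, 2–7 d), and the vitelline membrane was removed. Inside-out patches were bathed in symmetrical 115 mM NaCl, 5 mM EGTA, 1 mM EDTA, 5 mM HEPES, pH 7.5, held at −75 mV. Test compound was preapplied 1 min to closed channels, then saturating 2 mM cGMP; residual current normalized to Imax.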

[4] = system: CHM 30 (converse substitution in OLFα background); assay: Genistein inhibition of closed chimeric channel CHM 30; assay type: biochemical, bovine/rat; details: closed channels
[5] = system: CHM17 (RETα with the OLFα cyclic nucleotide–binding domain); assay: Genistein inhibition of closed chimeric channel CHM17; assay type: biochemical, bovine/rat; details: closed channels
Method in brief: as §1

[6] = system: CHM18 (OLFα with a RETα cyclic nucleotide–binding domain); assay: Genistein inhibition of closed chimeric channel CHM18; assay type: biochemical, bovine/rat; details: closed channels
Method in brief: as §1

[7] = system: CHM16 (switched NH2-terminal domain through part of S1); assay: Genistein inhibition of closed chimeric channel CHM16; assay type: biochemical, bovine/rat; details: closed channels; behaved like parent channel
Method in brief: as §1

[8] = system: CHM11 (RETα with OLFα pore module: S5, P region, S6, initial C-linker); assay: Genistein inhibition of chimeric channel CHM11; assay type: biochemical, bovine/rat
[9] = system: CHM20 (S5 domain exchanged between RETα and OLFα); assay: Genistein inhibition of closed chimeric channel CHM20; assay type: biochemical, bovine/rat; details: closed channels
Method in brief: as §1

[10] = system: α-subunit of the rat olfactory CNG channel (OLFα); details: ref Molokanova et al. 2000; cited from earlier work
[11] = after genistein application, saturating cGMP

In the case of `O=c1c(-c2ccc(O)cc2)coc2cc(O)cc(O)c12` [genistein], the Ki ([1]; closed channels) is reported as 4.3 ± 0.9 µM, the Ki ([1]; fully activated channels (saturating cGMP)) is reported as 84.1 ± 6.8 µM and the “Hill coefficient of genistein inhibition” value ([1]; closed channels) is reported as 1.97 ± 0.08. For the same compound, the “dissociation of genistein–PTK from closed channels (time)” value ([1]; closed channels) was over 1 min, the “residual current, of maximal current” value ([1]; closed channels pretreated with Ni^2+ and genistein for 1 min) was 32.1 ± 3.4% and the “residual current, of maximal current” value ([1]; closed channels pretreated with genistein alone) was 1.3 ± 0.8%. For the same compound, the “association time constant (τa)” value ([1]; closed channels, 10 μM genistein) was 9.1 ± 0.4 s, the “association time constant (τa)” value ([1]; closed channels, 25 μM genistein) was 8.9 ± 0.6 s and the “association time constant (τa)” value ([1]; closed channels, 100 μM genistein) was 8.6 ± 0.7 s. For the same compound, the dissociation time constant ([1]; closed channels, first of two exponentials, 1-s cGMP puffs every 15 s) was 66 s, the dissociation time constant ([1]; closed channels, second of two exponentials, 1-s cGMP puffs every 15 s) was 808 s and the “association time constant (τa)” value ([1]; closed channels, single exponential fit, Fig. 2 A, 100 μM genistein) was 9.3 s. The “Hill coefficient of genistein inhibition” value ([1]; fully activated channels) was 1.02 ± 0.03, the “association time constant (τa)” value ([1]; fully activated channels, 25 μM genistein) was 12.1 ± 0.6 s and the “association time constant (τa)” value ([1]; fully activated channels, 100 μM genistein) was 12.6 ± 0.7 s. The “association time constant (τa)” value ([1]; fully activated channels, 250 μM genistein) was 12.6 ± 0.9 s, the “association time constant (τa)” value ([1]; fully activated channels, single exponential fit, Fig. 2 B) was 13.1 s and the dissociation time constant ([1]; fully activated channels, single exponential, after 1 min preexposure) was 14.4 s. The “efficacy of genistein inhibition” value ([1]; fully activated channels, steady-state current in saturating cGMP) was 65 ± 6%, the “change in cGMP sensitivity” value ([1]; genistein applied on fully activated channels) was “fourfold decrease” and the inhibition at 100 µM ([1]; read-out: inhibition of macroscopic current) was 41%. For the same compound, the “fraction of steady-state current from channels devoid of genistein–PTK” value ([1]; saturating cGMP plus genistein, Fig. 3 B protocol) was under 60%, the “effect on single-channel current” value ([2]; 100 μM genistein, saturating cGMP) was “unaffected” and the “decrease in the average Po” value ([2]; 100 μM genistein, saturating cGMP, six patches) was 39 ± 6%. For the same compound, the “Po during periods of high activity (bursty pattern)” value [2, 11] was 0.4–0.9, the “duration of high-Po periods” value [2, 11] was 15 to 30 s and the “duration of silent periods (Po = 0)” value [2, 11] was 10 to 80 s. For the same compound, the “single-channel current (i)” value ([2]; after preexposure to 100 μM genistein, Fig. 6 A) was 1.97 pA, the “single-channel current (i)” value ([2]; after preexposure to 100 μM genistein, Fig. 6 B) was 1.96 pA and the “Po, intermediate gating mode” value ([2]; after preexposure to 100 μM genistein, all four patches with this mode) was 0.39 ± 0.08. The “decrease of L compared with control” value ([2]; in the presence of genistein) was 30–1,000 fold, the “single-channel current (i)” value ([2]; in the presence of genistein, 2 mM cGMP, −80 mV, Fig. 5 B) was 1.97 pA and the “open probability (Po)” value ([2]; in the presence of genistein, 2 mM cGMP, −80 mV, Gaussian fit, Fig. 5 B) was 0.529. The “free energy of channel opening (ΔGopening)” value ([2]; one genistein molecule) was 0.24 kcal/mol, the “opening allosteric constant (L)” value ([2]; one genistein molecule bound) was 0.61 and the “opening allosteric constant (L)” value ([2]; two genistein molecules bound) was 0.02. For the same compound, the genistein inhibition [3] was “did not reduce genistein inhibition”, the genistein inhibition [4] was “neither substitution introduced genistein inhibition” and the genistein inhibition [5] was “complete inhibition”. The genistein inhibition [6] was “no inhibition”, the “effect of domain switch on genistein inhibition” value [7] was “had no effect” and the maximal inhibition ([8]; closed state, 500 μM genistein) was about 15%. The genistein sensitivity ([8]; open state, up to 500 μM genistein) was “completely insensitive”, the “effect of domain exchange on genistein inhibition” value [9] was “did not alter genistein inhibition” and the genistein inhibition [10] was “do not exhibit genistein inhibition”.

From article PMC2225614 (The Journal of General Physiology, 2001)
